RGS4 pot: RGS4 potentiation or activation; B-score at 10 µM; actives 0.92% (n = 310,000); HEK293 M3R/inducible RGS4, carbachol calcium flux Fluo4; hits give low values; AID 463111;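 active = B-score of the integrated calcium signal more than 4 SD below the library mean, with starting fluorescence not abnormally high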;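 also: negative B-score means reduced calcium response which marks RGS4 activation or potentiation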
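Assay system: HEK293 FlpIn-TREx cells, stable M3R, doxycycline-inducible RGS4 / Probe or stimulus: carbachol, ECmax concentration / Times: overnight RGS4 induction, 30 min dye load 37 °C, 20 min compound RT / Signal: kinetic calcium fluorescence imaging with Fluo4-AM dye, 2 µM / Measure: Agonist-evoked peak-minus-minimum fluorescence over baseline, integrated ratio, B score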
MrgX1 agonist: human MrgX1 receptor agonism, primary screen. Q96LB2. MrgX1-HEK293 cells, Fluo-4 calcium fluorescence, agonist mode; hits give high values. B-score at 10 µM. actives 0.44% (n = 310,000). AID 588627;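 active = calcium response B-score plate-corrected fluorescence ratio at least 3 library SD, with starting fluorescence B-score inside 5 SD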
Target sequence (Q96LB2 whole entry, looked up): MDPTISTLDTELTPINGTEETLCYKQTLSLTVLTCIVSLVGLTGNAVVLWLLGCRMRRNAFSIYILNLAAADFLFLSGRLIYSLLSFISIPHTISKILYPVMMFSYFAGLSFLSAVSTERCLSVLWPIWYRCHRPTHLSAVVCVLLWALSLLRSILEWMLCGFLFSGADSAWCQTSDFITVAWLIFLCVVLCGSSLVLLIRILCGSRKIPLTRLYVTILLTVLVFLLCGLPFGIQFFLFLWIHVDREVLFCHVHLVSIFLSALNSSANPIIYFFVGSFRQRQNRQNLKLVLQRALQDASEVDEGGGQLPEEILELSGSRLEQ
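Material: MrgX1-expressing HEK293 cells; input: 15,000 cells per well; doses: test compound given as first of three sequential additions; schedule: overnight plating before 1 h dye loading; technique: Fluo-4 NW calcium-flux fluorescence, kinetic read; evaluation: baseline-normalised fluorescence change ratio, B-scored; control set: plate-wise positive and negative controls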
MrgX1 antagonist: human MrgX1 receptor antagonism, primary screen. Q96LB2. actives 1.3% (n = 310,000). MRGX1-HEK293 calcium flux, Fluo-4, BAM8-22 antagonism; hits give low values. B-score at 10 µM;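 active = calcium-response B-score plate-corrected more than 3 library SD below zero, starting fluorescence within 5 deviations, no agonist response on first addition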;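 also: peak minus trough fluorescence over baseline after final BAM8-22 challenge near maximal dose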
MrgX1 PAM: human MrgX1 positive allosteric modulation, primary screen. actives 0.63% (n = 310,000). B-score at 10 µM. AID 588675. MrgX1-HEK293, Fluo-4 calcium flux, FDSS; hits give high values. Q96LB2;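 active = plate-corrected calcium response at least 3 library SD above typical, normal starting fluorescence, not activating the receptor alone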;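 also: compound read alongside a low EC10 to EC30 dose of BAM8-22 agonist; peak minus trough fluorescence over baseline measured at the second addition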
RGS4 inh: human RGS4 inhibition | P49798 | HEK293 M3R/RGS4 inducible, Fluo-4 calcium flux; hits give high values; triggered by carbachol at its EC20 | B-score at 10 µM | actives 0.45% (n = 310,000);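 active = B-score, a plate-corrected calcium signal, over three deviations above library mean, with baseline fluorescence within five deviations of library mean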;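 also: RGS4 expression induced by doxycycline in cells with stable M3 receptor; B-score is computed from the integrated fluorescence ratio over baseline after carbachol; higher B-score means a larger calcium signal and so more RGS4 inhibition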
Target sequence (P49798 whole entry, looked up): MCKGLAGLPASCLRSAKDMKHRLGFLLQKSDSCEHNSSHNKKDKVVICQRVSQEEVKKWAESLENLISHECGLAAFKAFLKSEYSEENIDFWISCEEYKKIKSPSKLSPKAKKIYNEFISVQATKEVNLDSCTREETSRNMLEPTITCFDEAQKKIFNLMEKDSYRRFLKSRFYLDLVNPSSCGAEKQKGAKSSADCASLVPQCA
Starred values were filed as active, the others as inactive; i = inactive; · = no result shown. A selection: hits, their analogues and other compounds. The true share with any hit is near 3.5%.

SMILES	RGS4 pot	MrgX1 agonist	MrgX1 antagonist	MrgX1 PAM	RGS4 inh
N/C(=N\OC(=O)c1ccc(=O)n(Cc2ccccc2)c1)c1ccccn1	i	i	-5.13*	i	i
COc1ccc(C(=O)NCc2nnc(SCC(=O)N3CCCc4ccccc43)o2)cc1OC	i	i	i	i	i
C=CCN(C(=O)c1csnn1)C(C(=O)NCc1ccc(F)cc1)c1ccccc1 (centres undefined)	i	i	i	i	i
Cc1nn(-c2ccccc2)c(Cl)c1/C=N/NC(=O)OC(C)(C)C	-7.99*	i	i	i	i
CCC(C)N1C(=O)/C(=C/c2c(NCCCOC(C)C)nc3c(C)cccn3c2=O)SC1=S (centres undefined)	·	i	-11.1*	i	·
COc1ccc(CCNC(=O)c2cc3c(=O)n4ccccc4nc3n(C3CCCCC3)c2=N)cc1OC	i	i	i	i	i
COc1ccc(C(=O)N/N=C/c2sc3ccccc3c2O)cc1	i	39.4*	i	i	i
COc1cc(C(=O)N/N=C/c2ccc(OC(=O)c3ccccc3Cl)c(OC)c2)ccc1O	-9.9*	i	-4.65*	i	i
Cc1cc2n(c1)CCn1c(C)ccc1-2	i	i	-4.62*	i	i
Cc1ccc(C(=O)c2oc3ccccc3c2NC(=O)c2cc(-c3cc(C)ccc3O)n[nH]2)cc1	i	i	-5.16*	i	i
CC(=O)Nc1ccccc1Nc1cc(C#N)c(C#N)cc1[N+](=O)[O-]	i	i	i	i	i
CCOC(=O)C1CCN(C(=O)c2cc3cc(F)ccc3[nH]2)CC1	i	i	i	i	i
COc1cccc(C(=O)Oc2cc(C)[nH]c(=O)c2[N+](=O)[O-])c1OC	i	i	-4.77*	i	i
C[C@]12C(=O)N(c3ccc(Br)cc3)C(=O)N1[C@@H]1c3ccccc3OC[C@@H]1[C@H]2c1ccccc1	i	i	i	i	i
S=c1nc(-c2sccc2OCc2ccc(Cl)cc2Cl)[nH][nH]1	i	i	i	i	i
CCOCCCn1c(=S)[nH]c2cc(C(=O)NCCc3ccccc3)ccc2c1=O	i	i	i	i	i
CCOC(=O)c1c(C)c(C(=O)N2CCN(c3ccc(F)cc3)CC2)c(C)n1C	i	i	i	i	i
Cc1ccnc(N/C=C(\C#N)c2nc(-c3cccc(Br)c3)cs2)c1	i	36*	i	i	i
COc1ccccc1N1CCN(C2CCCN(C(=O)CCc3ccccn3)C2)CC1 (centres undefined)	i	i	i	i	i
Cc1cc(C)n(C(=O)c2ccc(C)c(S(=O)(=O)N3CCCC3)c2)n1	i	i	i	i	i
COc1ccc(-c2ccc(=O)n(Cc3cccc(Cl)c3)n2)cc1	i	i	i	7.85*	i
COc1ccc(C(=O)c2ccc(N3CCN(C4CC(=O)NC4=O)CC3)cc2)cc1F (centres undefined)	i	i	i	i	i
COc1ccc(-c2ccc(/C=C3/C(=N)N4C(C)=CSC4=NC3=O)o2)c([N+](=O)[O-])c1	i	28.8*	i	i	i
O=S1(=O)N=C2CCCCCN2C(c2ccc(Br)cc2)N1 (centres undefined)	i	i	i	i	i
CC1=C/C(=N\OS(=O)(=O)c2ccccc2)C(C(C)C)=CC1=O	·	i	-4.55*	i	·
SMILES	RGS4 pot	MrgX1 agonist	MrgX1 antagonist	MrgX1 PAM	RGS4 inh
CCOC(=O)N1CCN(S(=O)(=O)c2ccc(C(=O)N(CCCN(C)C)c3nc4c(C)c(C)ccc4s3)cc2)CC1	i	i	i	i	i
CCc1occc(=O)c1Oc1cc(NN2CCCCC2)c([N+](=O)[O-])cc1[N+](=O)[O-]	-8.2*	i	i	i	i
C#CCOCCOCCOCCNc1nc(N2CCOCC2)nc(N2CCN(C(=O)CCCCCCCCCCNC(=O)[C@@H]([C@H](C)CC)n3cc(CCCCCN)nn3)CC2)n1	·	i	i	i	·
COC(CNC(=O)C(=O)NCC1OCCN1C(=O)c1ccc(Cl)cc1)OC (centres undefined)	i	i	i	i	i
O=C(Cn1ncc2c3ccccc3n(Cc3ccc(F)cc3)c2c1=O)N1CCN(c2ncccn2)CC1	i	i	-8.12*	i	i
COc1ccc2c(c1OC)C(=O)OC2Nc1nc(-c2cc3ccccc3oc2=O)cs1 (centres undefined)	i	i	i	i	i
CCOC(=O)CC1C(=O)NC2CCCCC2N1C(=O)Nc1ccc(Cl)cc1 (centres undefined)	i	i	i	i	i
Cc1cccc(C)c1NC(=O)CS(=O)CC(=O)NCC1OCCc2ccccc21 (centres undefined)	i	i	-4.76*	i	i
COc1ccc(C2=NOC(Cn3nc(C(=O)NCC4CC4)cc3-c3ccccc3)C2)cc1 (centres undefined)	i	i	i	7.89*	i
COc1ccc(C(=O)N/N=C(/C)c2cccc(NC(=O)c3ccncc3)c2)cc1OC	-6.96*	i	i	i	i
CCN(CC)CCN(C)C(=O)CCc1nnc(-c2ccc(C)s2)o1	i	i	-6.63*	i	i
COc1ccc(/C=C2\C(=N)N3N=C(CC(=O)N4CCCCC4)SC3=NC2=O)cc1	i	38*	i	i	i
c1ccn2c(CNc3ncnc4sccc34)nnc2c1	i	i	i	i	i
CC(C)(C)NC(=S)N/N=C\c1ccc(-c2ccc([N+](=O)[O-])cc2)o1	i	28.3*	i	i	i
C#CCOCCOCCOCCNc1nc(N2CCN(C(=O)[C@H](C)n3cc(CCCN=C(N)N)nn3)CC2)nc(N2CCN(C(=O)[C@H](C)n3cc(CCCN=C(N)N)nn3)CC2)n1	i	i	i	8.39*	i
COc1cc(NC(=O)C2COc3ccccc3O2)c(OC)cc1Cl (centres undefined)	i	i	i	i	i
O=[N+]([O-])c1cc([N+](=O)[O-])c(Oc2ccccc2F)cc1NN1CCCCC1	-7.01*	i	i	i	i
CCN(CC)CCSc1nc2ccccc2n1Cc1ccccc1	-9.11*	i	i	i	i
COc1ccc(CCNC(=O)C23CN(Cc4ccccc4)CC2C(c2cccc([N+](=O)[O-])c2)=NO3)cc1 (centres undefined)	i	i	-8.34*	i	i
CC1=C(C)/C(=N\OS(=O)(=O)c2ccc(C)cc2)C=CC1=O	·	i	-5.19*	i	·
CC(NC(=O)Cc1cccs1)C(c1cccs1)N1CCN(c2ccccc2F)CC1 (centres undefined)	i	i	i	i	i
CC(Oc1ccc(Cl)cc1Cl)c1nc(-c2ccc(NC(=O)c3ccncc3)cc2)no1 (centres undefined)	i	i	-5.25*	i	i
CCCN1C(=O)/C(=C/C=C2\N(CC)c3ccccc3C2(C)C)SC1=S	i	i	i	12.3*	i
CC(C)=CCc1c(O)c(CC=C(C)C)c2c(c1O)C(=O)CC(c1ccc(O)cc1)O2 (centres undefined)	i	i	i	i	i
CSc1ccc(C2C(C(=O)c3ccco3)=C(O)C(=O)N2c2nnc(SC)s2)cc1 (centres undefined)	i	i	-5.44*	i	i
Cc1nn(-c2ccccc2)c(N2CCCC2)c1/C=N/NC(=O)c1ccccc1O	i	i	-7.18*	i	i
O=C(CN1CCCCC1)Nc1ccc(Br)cc1[N+](=O)[O-]	i	i	i	i	i
Cc1ccc(S(=O)(=O)NCC(=O)OCC(=O)NCc2ccc(F)cc2)cc1	i	i	i	i	i

Source: PubChem BioAssay (Johns Hopkins Ion Channel Center)
